ChEMBL document CHEMBL2407037, “Parvifloranines A and B, two 11-carbon alkaloids from Geijera parviflora” (J Nat Prod, 2013)
The source made the active and inactive calls. The calls are words filed in the database; no cut-off is given here.

How the values were obtained:
[1] = system: Escherichia coli; test: Antibacterial activity against Escherichia coli; format: functional, organism-based
[2] = system: Pseudomonas aeruginosa; test: Antibacterial activity against Pseudomonas aeruginosa; format: functional, organism-based
[3] = system: Staphylococcus epidermidis; test: Antibacterial activity against Staphylococcus epidermidis; format: functional, organism-based
[4] = system: Staphylococcus aureus; test: Antibacterial activity against methicillin-sensitive Staphylococcus aureus; format: functional, organism-based
[5] = Solubility of the compound; format: physicochemical
[6] = system: Staphylococcus aureus; test: Antibacterial activity against methicillin-resistant Staphylococcus aureus; format: functional, organism-based
[7] = system: NIH3T3; test: Inhibition of A23187-induced prostaglandin E2 production in Swiss albino mouse 3T3 cells; format: functional, cell-based
[8] = system: RAW264.7; test: Inhibition of LPS-induced TNF-alpha production in mouse RAW264.7 cells; format: functional, cell-based
[9] = system: RAW264.7; test: Selectivity index, ratio of EC50 for mouse RAW264.7 cells to IC50 for mouse RAW264.7 cells assessed as LPS-induced NO production; format: functional
How it was run: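 Index is cytotoxicity EC50 in RAW 264.7 cells (24 h ATPlite) divided by the IC50 for inhibition of LPS-induced nitrite production in the same cells (Griess readout).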

[10] = system: RAW264.7; test: Cytotoxicity against mouse RAW264.7 cells after 24 hrs by ATPLite assay; format: cell-based; details: RAW264.7, 24 h
How it was run: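 RAW 264.7 cells in colour-free DMEM with 10% FBS, 2 mM L-glutamine, 1 mM pyruvate, penicillin/streptomycin; 30 000 cells/well, compounds from DMSO stocks diluted 20-fold in medium, six concentrations; 24 h at 37 °C, 5% CO2. Cellular ATP read by ATPlite luminescence after lysis and 10 min dark adaptation. Chlorambucil as positive control; triplicate; EC50 from curve fit.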

[11] = system: RAW264.7; test: Inhibition of LPS-induced NO production in mouse RAW264.7 cells incubated 1 hr prior to LPS challenge measured after 20 hrs by Griess assay; format: functional, cell-based
How it was run: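 RAW 264.7 cells seeded at 10^6 cells/mL and grown 20 h before compound (DMSO stock diluted 20-fold in medium). After 1 h pretreatment, LPS (10 μg/mL stock, 10 μL/well) added, then 20 h further incubation. Supernatant nitrite read by Griess reagent, 20 min at 23 °C, absorbance 550 nm, against 0–100 μM nitrite standards. Output expressed as % of solvent control; triplicate, mean and SD.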

## C/C(=C\COc1ccc2ccc(=O)oc2c1)C1=C(CN2CCCC2C(=O)O)C(=O)C(C)(C)O1 (mixture of isomers)
[1]
  Activity: inactive
[2]
  Activity: inactive
[3]
  Activity: inactive
[4]
  Activity: inactive
[5]
  solubility: 245 µg/mL
[6]
  Activity: inactive
[7]
  inhibition: inactive
[8]
  inhibition: inactive
[9]
  Selectivity Index: 3.2
[10]
  EC50: 74.7 µM
[11]
  IC50: 23.4 µM
